From ChEMBL document CHEMBL2074563, “Involvement of multidrug resistance-associated proteins in regulating cellular levels of (-)-epigallocatechin-3-gallate and its methyl metabolites” (Biochem Biophys Res Commun, 2003)

Legend:
Assay type in all cases: functional, cell-based
Details in all cases: dog, mdck-ii
[1] = target: T1, Multidrug resistance-associated protein 1 (Homo sapiens, UniProt P33527); test: TP_TRANSPORTER: inhibition of EGCG in MRP1-expressing MDCKII cells
Summary of the method: (§1)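 MDCKII cells stably expressing human MRP1 or MRP2, grown to confluence, were preincubated for 2 h in serum-free HBSS. They were then exposed to [3H]EGCG (10 µM, 0.25 µCi/ml) in HBSS with 100 µM ascorbic acid, plus an efflux inhibitor or DMSO vehicle, for 1 h at 37 °C. Inhibitors were 10 µM indomethacin, 1 mM probenecid or 50 µM MK-571. Cells were washed in ice-cold PBS and lysed in 0.2 N NaOH. Cell-associated radioactivity was counted by scintillation and expressed as a ratio to the no-inhibitor control (mean ± SD, n = 4).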

[2] = target: T2, ATP-binding cassette sub-family C member 2 (Homo sapiens, UniProt Q92887); test: TP_TRANSPORTER: inhibition of EGCG in MRP2-expressing MDCKII cells; summary of the method: as §1
[3] = target: T2, ATP-binding cassette sub-family C member 2; test: TP_TRANSPORTER: uptake in MRP2-expressing MDCKII cells; summary of the method: as §1
[4] = target: T1, Multidrug resistance-associated protein 1; test: TP_TRANSPORTER: uptake in MRP1-expressing MDCKII cells; summary of the method: as §1

T2 sequence (Q92887 whole entry): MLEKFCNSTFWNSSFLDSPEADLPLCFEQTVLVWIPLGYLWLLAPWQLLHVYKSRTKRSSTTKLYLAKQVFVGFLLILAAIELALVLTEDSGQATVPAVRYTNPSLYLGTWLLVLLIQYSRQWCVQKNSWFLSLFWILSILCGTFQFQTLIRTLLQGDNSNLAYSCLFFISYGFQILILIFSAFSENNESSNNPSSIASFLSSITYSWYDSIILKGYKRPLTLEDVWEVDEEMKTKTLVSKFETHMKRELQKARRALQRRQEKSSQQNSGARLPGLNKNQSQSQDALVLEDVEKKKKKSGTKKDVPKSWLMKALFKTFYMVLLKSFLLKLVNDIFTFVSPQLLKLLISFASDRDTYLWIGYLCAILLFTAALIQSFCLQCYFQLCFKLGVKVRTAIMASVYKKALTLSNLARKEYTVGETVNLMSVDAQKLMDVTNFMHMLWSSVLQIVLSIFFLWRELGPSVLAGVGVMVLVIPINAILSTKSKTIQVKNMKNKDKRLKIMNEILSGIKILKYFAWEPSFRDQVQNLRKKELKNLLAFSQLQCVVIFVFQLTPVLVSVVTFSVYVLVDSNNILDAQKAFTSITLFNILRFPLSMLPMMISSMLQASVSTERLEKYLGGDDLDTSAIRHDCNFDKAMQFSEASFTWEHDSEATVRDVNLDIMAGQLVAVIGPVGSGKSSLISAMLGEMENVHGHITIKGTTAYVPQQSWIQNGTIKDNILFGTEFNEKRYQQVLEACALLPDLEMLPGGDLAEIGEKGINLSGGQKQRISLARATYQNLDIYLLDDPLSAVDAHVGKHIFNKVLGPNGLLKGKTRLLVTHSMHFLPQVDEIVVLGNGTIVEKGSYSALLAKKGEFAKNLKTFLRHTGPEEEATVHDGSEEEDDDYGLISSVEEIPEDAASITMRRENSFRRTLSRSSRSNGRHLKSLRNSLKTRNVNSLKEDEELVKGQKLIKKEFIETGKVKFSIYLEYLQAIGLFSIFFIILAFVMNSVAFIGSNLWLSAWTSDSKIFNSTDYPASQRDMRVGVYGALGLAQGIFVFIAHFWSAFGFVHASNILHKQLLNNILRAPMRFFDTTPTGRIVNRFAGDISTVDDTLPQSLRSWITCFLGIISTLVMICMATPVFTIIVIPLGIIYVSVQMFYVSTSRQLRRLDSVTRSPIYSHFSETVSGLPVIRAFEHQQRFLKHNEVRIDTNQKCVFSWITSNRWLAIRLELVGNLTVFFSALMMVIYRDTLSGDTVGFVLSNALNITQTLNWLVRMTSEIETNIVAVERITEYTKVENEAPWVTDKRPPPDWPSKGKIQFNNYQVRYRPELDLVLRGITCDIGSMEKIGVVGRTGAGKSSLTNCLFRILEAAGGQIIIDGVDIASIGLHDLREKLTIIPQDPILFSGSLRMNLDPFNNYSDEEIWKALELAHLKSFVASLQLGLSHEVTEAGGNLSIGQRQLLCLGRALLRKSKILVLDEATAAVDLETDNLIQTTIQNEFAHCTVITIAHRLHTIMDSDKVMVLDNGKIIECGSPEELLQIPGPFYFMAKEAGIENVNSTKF
T1 sequence (P33527 whole entry): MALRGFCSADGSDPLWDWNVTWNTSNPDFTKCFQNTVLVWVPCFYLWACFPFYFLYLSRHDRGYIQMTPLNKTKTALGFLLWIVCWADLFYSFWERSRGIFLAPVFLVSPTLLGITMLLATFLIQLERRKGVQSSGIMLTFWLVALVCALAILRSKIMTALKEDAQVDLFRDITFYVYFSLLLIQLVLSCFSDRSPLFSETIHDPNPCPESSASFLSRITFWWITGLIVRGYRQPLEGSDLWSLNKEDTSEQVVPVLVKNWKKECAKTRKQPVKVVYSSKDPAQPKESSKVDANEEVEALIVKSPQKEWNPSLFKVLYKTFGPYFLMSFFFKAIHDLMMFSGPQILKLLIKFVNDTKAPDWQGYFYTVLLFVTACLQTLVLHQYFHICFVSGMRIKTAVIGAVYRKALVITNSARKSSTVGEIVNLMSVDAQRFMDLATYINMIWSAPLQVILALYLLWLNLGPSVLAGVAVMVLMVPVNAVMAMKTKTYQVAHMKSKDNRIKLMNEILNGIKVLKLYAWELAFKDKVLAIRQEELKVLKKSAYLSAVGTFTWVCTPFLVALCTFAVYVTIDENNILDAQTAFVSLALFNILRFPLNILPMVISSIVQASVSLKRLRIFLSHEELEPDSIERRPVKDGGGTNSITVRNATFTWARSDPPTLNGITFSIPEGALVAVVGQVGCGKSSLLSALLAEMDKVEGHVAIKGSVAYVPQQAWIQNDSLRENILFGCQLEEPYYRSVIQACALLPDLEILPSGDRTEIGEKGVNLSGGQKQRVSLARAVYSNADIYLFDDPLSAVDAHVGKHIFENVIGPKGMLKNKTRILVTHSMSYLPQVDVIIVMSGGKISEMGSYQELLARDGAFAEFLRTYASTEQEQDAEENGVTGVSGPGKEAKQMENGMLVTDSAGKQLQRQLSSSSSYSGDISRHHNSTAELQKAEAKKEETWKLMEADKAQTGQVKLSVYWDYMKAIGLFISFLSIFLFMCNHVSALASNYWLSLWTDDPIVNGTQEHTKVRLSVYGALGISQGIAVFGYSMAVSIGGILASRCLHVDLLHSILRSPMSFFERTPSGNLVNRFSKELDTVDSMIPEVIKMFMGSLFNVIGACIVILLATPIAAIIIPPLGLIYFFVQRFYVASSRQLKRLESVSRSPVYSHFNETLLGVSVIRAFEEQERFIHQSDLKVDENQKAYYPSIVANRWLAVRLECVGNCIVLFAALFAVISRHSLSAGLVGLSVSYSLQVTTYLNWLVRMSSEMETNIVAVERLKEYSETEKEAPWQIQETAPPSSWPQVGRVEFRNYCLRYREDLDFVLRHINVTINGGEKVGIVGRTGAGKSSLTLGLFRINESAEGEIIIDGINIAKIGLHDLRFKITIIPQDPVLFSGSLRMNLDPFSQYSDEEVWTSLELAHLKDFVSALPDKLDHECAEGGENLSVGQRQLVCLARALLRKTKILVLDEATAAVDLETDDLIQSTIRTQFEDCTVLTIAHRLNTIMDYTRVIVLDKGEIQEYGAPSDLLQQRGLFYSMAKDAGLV

Activity [1]	Compound	also measured
inhibitor []	COc1ccc(-c2coc3cc(O)cc(O)c3c2=O)cc1 [BIOCHANIN]	–
–	CC[C@]1(O)C[C@H]2CN(CCc3c([nH]c4ccccc34)[C@@](C(=O)OC)(c3cc4c(cc3OC)N(C=O)[C@H]3[C@@](O)(C(=O)OC)[C@H](OC(C)=O)[C@]5(CC)C=CCN6CC[C@]43[C@@H]65)C2)C1 [VINCRISTINE]	Activity [2]: inhibitor []
–	COc1c(O)cc(C(=O)O[C@@H]2Cc3c(O)cc(O)cc3O[C@@H]2c2cc(O)c(OC)c(O)c2)cc1O	Activity [3]: substrate []; Activity [4]: substrate []
inhibitor []	O=c1c(-c2ccc(O)cc2)coc2cc(O)cc(O)c12 [GENISTEIN]	–
–	CN(C)C(=O)CCSC(SCCC(=O)O)c1cccc(/C=C/c2ccc3ccc(Cl)cc3n2)c1 (stereo not given) [MK-571]	Activity [2]: inhibitor []
–	COc1c(O)cc(C(=O)O[C@@H]2Cc3c(O)cc(O)cc3O[C@@H]2c2cc(O)c(O)c(O)c2)cc1O	Activity [3]: substrate []; Activity [4]: substrate []
inhibitor []	COc1ccc2c(c1)c(CC(=O)O)c(C)n2C(=O)c1ccc(Cl)cc1 [INDOMETHACIN]	–
inhibitor []	COc1cc(CCC(=O)CC(=O)CCc2ccc(O)c(OC)c2)ccc1O [TETRAHYDROCURCUMIN]	–
inhibitor []	COc1cc(/C=C/C(=O)CC(=O)/C=C/c2ccc(O)c(OC)c2)ccc1O [CURCUMIN]	–
inhibitor []	COc1ccc(-c2coc3cc(O)ccc3c2=O)cc1 [FORMONONETIN]	–
inhibitor []	O=c1c(-c2ccc(O)cc2)coc2cc(O)ccc12 [DAIDZEIN]	–
inhibitor []	CCCN(CCC)S(=O)(=O)c1ccc(C(=O)O)cc1 [PROBENECID]	Activity [2]: inhibitor []
